{"data": "Measured values from different studies", "MAL12": "Alpha-glucosidase MAL12 (MAL12, Saccharomyces cerevisiae S288c, UniProt P53341)", "note": "Protocols differ between the studies behind these lines."}
{"Structure (SMILES)": "C=C1CC[C@]2(C(=O)O[C@@H]3O[C@H](CO[C@@H]4O[C@H](CO)[C@@H](O[C@@H]5O[C@@H](C)[C@H](O)[C@@H](O)[C@H]5O)[C@H](O)[C@H]4O)[C@@H](O)[C@H](O)[C@H]3O)CC[C@]3(C)C(=CC[C@@H]4[C@@]5(C)CC[C@H](O[C@@H]6OC[C@H](O)[C@H](O)[C@H]6O[C@@H]6O[C@@H](C)[C@H](O)[C@@H](O)[C@H]6O)C(C)(C)[C@@H]5CC[C@]43C)[C@@H]2C1", "target": "MAL12", "assay": "enzyme activity, inhibitor", "IC50": "0.74 µM"}
{"Structure (SMILES)": "COc1cc(C(c2c(O)c3ccccc3oc2=O)c2c(O)c3ccccc3oc2=O)ccc1OCc1cn(CC(=O)Nc2ccc(C)cc2C)nn1", "target": "MAL12", "assay": "enzyme activity, inhibitor, absorbance", "IC50": "20.2 µM"}
{"Structure (SMILES)": "C[C@@H]1O[C@@H](O[C@H]2[C@H](O)[C@@H](O)[C@H](OC[C@H]3O[C@@H](OC(=O)[C@]45CCC(C)(C)C[C@H]4C4=CC[C@@H]6[C@@]7(C)CC[C@H](O[C@@H]8OC[C@H](O)[C@H](O)[C@H]8O)C(C)(C)[C@@H]7CC[C@@]6(C)[C@]4(C)CC5)[C@H](O)[C@@H](O)[C@@H]3O)O[C@@H]2CO)[C@H](O)[C@H](O)[C@H]1O", "target": "MAL12", "assay": "enzyme activity, inhibitor", "IC50": "0.89 µM"}
{"Structure (SMILES)": "Cc1ccc2[nH]c(=O)c(CNC3CCCCC3)cc2c1", "target": "Alpha-1A adrenergic receptor (ADRA1A, Homo sapiens, UniProt P35348, M292L)", "assay": "calcium signal, antagonist", "IC50": "11 µM"}
{"Structure (SMILES)": "CC1(CN)CCN(c2cnc3c(Sc4ccncc4Cl)n[nH]c3n2)CC1", "target": "Tyrosine-protein phosphatase non-receptor type 1 (PTPN1, Homo sapiens, UniProt P18031)", "assay": "enzyme activity, inhibitor", "IC50": "> 100 µM"}
{"Structure (SMILES)": "NC(=S)N/N=C/c1cc2ccccc2nc1SCc1cn(CC(=O)Nc2ccc(Br)cc2)nn1", "target": "MAL12", "assay": "enzyme activity, inhibitor", "IC50": "434 µM"}
{"Structure (SMILES)": "C[C@@H]1O[C@@H](O[C@H]2[C@H](O[C@H]3CC[C@@]4(C)[C@@H](CC[C@]5(C)[C@@H]4CC=C4[C@@H]6CC(C)(C)CC[C@]6(C(=O)O[C@@H]6O[C@H](CO[C@@H]7O[C@H](CO)[C@@H](O[C@@H]8O[C@@H](C)[C@H](O)[C@@H](O)[C@H]8O)[C@H](O)[C@H]7O)[C@@H](O)[C@H](O)[C@H]6O)CC[C@]45C)[C@]3(C)CO)OC[C@H](O)[C@@H]2O)[C@H](O)[C@H](O)[C@H]1O", "target": "MAL12", "assay": "enzyme activity, inhibitor", "IC50": "1.78 µM"}
{"Structure (SMILES)": "Cc1cccc(NC(=O)Cn2cc(CSc3nc4ccccc4cc3/C=N/NC(N)=S)nn2)c1C", "target": "MAL12", "assay": "enzyme activity, inhibitor", "IC50": "247 µM"}
{"Structure (SMILES)": "COc1cc(C(c2c(O)c3ccccc3oc2=O)c2c(O)c3ccccc3oc2=O)ccc1OCc1cn(CC(=O)Nc2cccc(Cl)c2)nn1", "target": "MAL12", "assay": "enzyme activity, inhibitor, absorbance", "IC50": "85.4 µM"}
{"Structure (SMILES)": "Cc1ccc2oc(=O)cc(NCCO)c2c1", "target": "Alpha-1A adrenergic receptor (ADRA1A, Homo sapiens, UniProt P35348, I178V/M292L)", "assay": "calcium signal, antagonist", "IC50": "324 µM"}
{"Structure (SMILES)": "Nc1ncnc2c1ncn2[C@@H]1O[C@H](CO)[C@@H](O)[C@H]1O", "target": "Solute carrier family 22 member 6 (SLC22A6, Homo sapiens, UniProt Q4U2R8)", "assay": "transporter uptake, inhibitor, radiometric", "conditions": "oocytes", "IC50": "> 1000 µM"}
{"Structure (SMILES)": "C[C@@H](OC(C)(C)C)[C@H](NC(=O)OCc1ccccc1)C(=O)N[C@@H](CC1CCCCC1)C(=O)NN(CCC(N)=O)C(=O)C(Cl)Cl", "target": "Replicase polyprotein 1ab, main protease (rep, Severe acute respiratory syndrome coronavirus 2, UniProt P0DTD1)", "assay": "enzyme activity, inhibitor", "conditions": "with preincubation", "IC50": "0.068 µM"}
{"Structure (SMILES)": "Cc1ccccc1NC(=O)Cn1cc(CSc2nc3ccccc3cc2/C=N/NC(N)=S)nn1", "target": "MAL12", "assay": "enzyme activity, inhibitor", "IC50": "354 µM"}
{"Structure (SMILES)": "COc1cc(C(c2c(O)c3ccccc3oc2=O)c2c(O)c3ccccc3oc2=O)ccc1OCc1cn(CC(=O)Nc2ccc(Br)cc2)nn1", "target": "MAL12", "assay": "enzyme activity, inhibitor, absorbance", "IC50": "81.7 µM"}
{"Structure (SMILES)": "CC(C)C[C@H](NC(=O)[C@H](Cc1ccccc1)NC(=O)OCc1ccccc1)C(=O)C=O", "target": "Cathepsin S (CTSS, Homo sapiens, UniProt P25774)", "assay": "enzyme activity, inhibitor, fluorescence", "IC50": "0.15 µM"}
{"Structure (SMILES)": "Cc1cccc(C)c1NC(=O)Cn1cc(CSc2nc3ccccc3cc2/C=N/NC(N)=S)nn1", "target": "MAL12", "assay": "enzyme activity, inhibitor", "IC50": "150 µM"}
{"Structure (SMILES)": "COc1cc(C(c2c(O)c3ccccc3oc2=O)c2c(O)c3ccccc3oc2=O)ccc1OCc1cn(CC(=O)Nc2ccccc2C)nn1", "target": "MAL12", "assay": "enzyme activity, inhibitor, absorbance", "IC50": "50.2 µM"}
{"Structure (SMILES)": "CC1(C)CC[C@]2(C(=O)O)CC[C@]3(C)C(=CC[C@@H]4[C@@]5(C)CC[C@H](O[C@@H]6O[C@H](C(=O)O)[C@@H](O)[C@H](O)[C@H]6O)C(C)(C)[C@@H]5CC[C@]43C)[C@@H]2C1", "target": "MAL12", "assay": "enzyme activity, inhibitor", "IC50": "0.69 µM"}
{"Structure (SMILES)": "NC(=S)N/N=C/c1cc2ccccc2nc1SCc1cn(CC(=O)Nc2cccc([N+](=O)[O-])c2)nn1", "target": "MAL12", "assay": "enzyme activity, inhibitor", "IC50": "217 µM"}
{"Structure (SMILES)": "C[C@@H]1O[C@@H](O[C@H]2[C@H](O)[C@@H](O)[C@H](OC[C@H]3O[C@@H](OC(=O)[C@]45CCC(C)(C)C[C@H]4C4=CC[C@@H]6[C@@]7(C)CC[C@H](O[C@@H]8OC[C@H](O)[C@H](O)[C@H]8O[C@@H]8O[C@H](CO)[C@@H](O)[C@H](O)[C@H]8O)C(C)(C)[C@@H]7CC[C@@]6(C)[C@]4(C)CC5)[C@H](O)[C@@H](O)[C@@H]3O)O[C@@H]2CO)[C@H](O)[C@H](O)[C@H]1O", "target": "MAL12", "assay": "enzyme activity, inhibitor", "IC50": "0.61 µM"}
{"Structure (SMILES)": "Cc1ccc(NC(=O)Cn2cc(CSc3nc4ccccc4cc3/C=N/NC(N)=S)nn2)cc1", "target": "MAL12", "assay": "enzyme activity, inhibitor", "IC50": "490 µM"}
